Sampled rows, rich in hits. Any-hit rate of the full collection: about 2.4%.
IMP-1 inhibitor = blocks Pseudomonas aeruginosa IMP-1 metallo-beta-lactamase | 290,000 tested, 0.45% active | inhibition, % at 5.6 µM | AID 1556 | purified IMP-1, nitrocefin hydrolysis, epi-absorbance fluorescence;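 active means inhibition above the mean plus 3 SD of all compounds in the same screening run, cut at about 4.5% in these data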;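 further: 0% = IMP-1 with DMSO and 100% = DMSO wells lacking enzyme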
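Assay system: purified recombinant IMP-1 beta-lactamase. Input: IMP-1 0.2 nM before substrate addition. Buffer or medium: Zinc- and detergent-supplemented HEPES buffer, pH 7.1. Schedule: 25 °C, 15 min preincubation, 25 min reaction. Signal: Epi-absorbance fluorescence, 480 nm excitation, 530 nm emission. Evaluation: percent inhibition from optical density relative to buffer-blank wells.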
PfM18AAP inh-1 = PfM18AAP enzyme inhibition | recombinant PfM18AAP, H-Glu-NHMec fluorogenic cleavage | inhibition, % at 7.35 µM | 290,000 tested, 1.2% active | AID 1822;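 active means inhibition above the campaign mean inhibition over all tested compounds plus 3 SD, cut at about 28% in these data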;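 further: 0% = plate median of test compound wells and 100% = 2 mM ZnCl2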
sPLA2-III inh = Inhibits HGIII-sPLA2 liposome hydrolysis, primary screen. Q9NZ20. QFRET BODIPY PC-A2 liposome hydrolysis, fluorescence. inhibition, % at 12.2 µM. 370,000 tested, 0.56% active. AID 743126;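 active means inhibition above mean plus 3 SD of compounds lying within the high and low control bounds, cut at about 19% in these data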;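 further: 0% = median of test compound wells and 100% = no enzyme DMSO wells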
Target sequence (Q9NZ20 whole entry, looked up): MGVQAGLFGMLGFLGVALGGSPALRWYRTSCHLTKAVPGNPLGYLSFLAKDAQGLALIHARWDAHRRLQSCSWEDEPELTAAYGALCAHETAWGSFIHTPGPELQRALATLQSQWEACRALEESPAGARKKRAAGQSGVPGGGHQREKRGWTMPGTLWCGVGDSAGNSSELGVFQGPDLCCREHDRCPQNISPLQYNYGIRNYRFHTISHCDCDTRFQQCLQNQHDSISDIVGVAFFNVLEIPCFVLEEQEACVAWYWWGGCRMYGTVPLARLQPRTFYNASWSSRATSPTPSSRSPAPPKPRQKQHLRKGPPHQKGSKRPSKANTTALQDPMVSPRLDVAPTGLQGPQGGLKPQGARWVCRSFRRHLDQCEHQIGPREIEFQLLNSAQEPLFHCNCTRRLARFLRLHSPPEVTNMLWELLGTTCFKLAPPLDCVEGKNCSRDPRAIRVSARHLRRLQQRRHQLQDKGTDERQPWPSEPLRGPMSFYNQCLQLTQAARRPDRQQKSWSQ
VIM-2 inh = inhibitors of Pseudomonas aeruginosa VIM-2 metallo-beta-lactamase; purified VIM-2, nitrocefin hydrolysis, epi-absorbance fluorescence; inhibition, % at 5.6 µM; 290,000 tested, 0.89% active; AID 1527;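 active means inhibition above the mean of all tested compounds plus 3 SD, cutoff set per screening run, cut at about 7.5% in these data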;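 further: red hydrolysis product quenches plate fluorescence so inhibitors raise well fluorescence; 0% = enzyme with DMSO and 100% = DMSO without enzyme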
PfM18AAP inh-2 = confirmation of Plasmodium falciparum M18 aspartyl aminopeptidase inhibitors; inhibition, % at 7.35 µM; 2,400 tested, 28% active; recombinant PfM18AAP, H-Glu-NHMec fluorogenic cleavage; AID 2170; shares compounds with PfM18AAP inh-1;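 active means mean inhibition over replicate wells above the hit cutoff set for the earlier primary screen, cut at about 29% in these data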;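 further: 0% = median of test compound wells and 100% = 2 mM ZnCl2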
CTSL1 counter = Cathepsin L (human) inhibition, confirmation; AID 2178; purified cathepsin L1, Z-Leu-Arg-MCA fluorescence; shares compounds with PfM18AAP inh-1; 2,400 tested, under 10 active; inhibition, % at 5.96 µM;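 active means average inhibition across replicates above the hit cutoff set in the earlier primary screen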;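 further: 0% = median of test compound wells and 100% = Z-Phe-Ala-diazomethylketone 1 µM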
Numbers without * were called inactive; x = no result given.

SMILES	IMP-1 inhibitor	PfM18AAP inh-1	sPLA2-III inh	VIM-2 inh	PfM18AAP inh-2	CTSL1 counter
COc1ccc(O)c(/C=C2/SC(=S)N(Cc3ccccc3)C2=O)c1	-4.8	41.6*	-5.5	-1.4	-4.3	3.5
COc1cccc(C2C(C#N)=C(N)OC3=C2C(=O)CC(c2ccco2)C3)c1OCc1ccc(F)cc1 (centres undefined)	3.2	35.0*	-15.3	0.8	-52.8	-5.6
Cc1c(C#N)c(O)n(CCO)c(=O)c1N=Nc1ccc(S(N)(=O)=O)cc1	-4.5	35.5*	9.5	-1.6	-37.3	12.9
Cc1ccc(C2C(C#N)=C(N)Oc3n[nH]c(-c4cccs4)c32)cc1 (centres undefined)	-2.5	8.9	-23.1	0.2	x	x
CN(CC(=O)Nc1ccccc1Br)C(=O)CN1CCN(Cc2cccc(Cl)c2)CC1	x	x	-2.6	x	x	x
Cc1ccc(C(=O)NNC(=O)c2ccco2)cc1	-2.4	-5.9	17.8	-1.4	x	x
COc1ccc(-c2cn(-c3ccccc3)c(=S)[nH]2)cc1OC	-3.2	43.6*	18.7	-5.7	10.5	-5.1
Cc1ccc2occ(C3N[C@H](C(=O)O)CS3)c(=O)c2c1 (some centres undefined)	1.3	23.8	-9.3	-1.1	x	x
COC(=O)N1C[C@H](OCc2ccc3c(c2)OCO3)[C@H]2C[C@@H]1c1ccccc1O2	x	x	8.8	x	x	x
CCN1/C(=C\C(=S)Nc2ccccc2)Sc2ccccc21	-1.6	40.9*	3.2	-0.4	15.3	1.6
CCc1ccc(NC(=O)C2CCCN(S(=O)(=O)c3cnc[nH]3)C2)cc1 (centres undefined)	-0.4	3.7	x	0.3	x	x
C=CC1=CCN(S(=O)(=O)C(C)(C)C)[C@H]1CCO	x	x	-3.8	x	x	x
Nc1[nH]c(C(=O)c2ccccc2)c(-c2ccc(Br)cc2)c1C(=O)c1cccs1	x	x	-12.7	x	x	x
Cc1ccc(S(=O)(=O)NN=C(c2ccccc2)c2cccs2)cc1	x	x	-24.8	x	x	x
Cc1cc(C)c2c(=O)n(CC(=O)N3CCC(Cc4ccccc4)CC3)sc2n1	-3.8	56.2*	x	-1.4	21.8	0.9
Cc1cc(/C=C2\SC(=O)N(C)C2=O)c(C)n1-c1ccc(O)cc1	-2.1	33.0*	-9.0	4.3	-47.5	-2.4
Cn1cc(C(=O)Nc2ccc(F)c(Cl)c2)cn1	-0.8	-13.5	-4.5	-2.3	x	x
COc1cccc(-n2cc(-c3ccc(F)cc3)[nH]c2=S)c1	-1.5	40.7*	18.3	-5.1	25.7	-0.1
C[C@@H]1O[C@@H](OC[C@@H]2O[C@H](Oc3c(-c4ccc(O)cc4)oc4cc(O)cc(O)c4c3=O)[C@@H](O)[C@H](O)[C@H]2O)[C@H](O)[C@H](O)[C@H]1O	x	x	5.7	x	x	x
Cc1ccc(-c2csc(N/N=C/c3ccco3)n2)c(C)c1	-4.5	32.6*	-4.9	-6.7	-60.1	2.5
Cc1ccccc1CN1CCN(CC2CC2)CC1CCO (centres undefined)	-2.1	-2.6	0.1	-1.2	x	x
COC(=O)[C@H](C(C)C)N1CCc2nnn(CC3CCCCC3)c2-c2ccccc2S1(=O)=O	x	x	-7.3	x	x	x
COc1cc(CNCc2ccc(C)cc2)cc(OC)c1OC	-2.4	-4.6	-9.2	-2.0	x	x
CCCCCC[C@H](CN(CCCC)S(C)(=O)=O)c1ccccc1	x	x	-3.6	x	x	x
COc1ccc(/C=N/Nc2cc(C)nc3c(C)cccc23)cc1	-3.4	12.4	-21.8	3.1	x	x
SMILES	IMP-1 inhibitor	PfM18AAP inh-1	sPLA2-III inh	VIM-2 inh	PfM18AAP inh-2	CTSL1 counter
CCOC(=O)Cc1csc(NC(=O)Nc2ccc(OC(F)(F)F)cc2)n1	-0.7	-3.4	1.6	-1.5	x	x
COc1cc(/C=N/Nc2ccccc2C(F)(F)F)ccc1O	-1.4	39.4*	-15.1	-2.0	-13.5	-0.1
COc1ccc(Cl)cc1NC(=S)N(CCCN1CCOCC1)Cc1cn(C)c2ccccc12	-4.3	26.9	9.4	-1.7	x	x
COc1cc(/C=N\Nc2nncn2N)ccc1OC(C)=O	-1.9	53.1*	1.7	-1.5	-3.6	4.9
O=C(CN1CCN(S(=O)(=O)c2ccc(F)cc2)CC1)c1ccc(O)c(O)c1	-1.7	73.0*	-0.1	-2.0	33.9*	3.6
Cc1ccccc1C(=O)Nc1ccnn1C1CCN(Cc2cnn(C)c2)CC1	-2.2	-14.3	7.2	-0.3	x	x
Oc1ccc(/C=N/Nc2ccnc3cc(Cl)ccc23)c(O)c1O	-5.4	49.4*	-7.2	-2.1	-61.3	6.8
O=[N+]([O-])c1ccc(N/N=C/c2cccc(O)c2O)cc1	-0.6	36.5*	19.2	-0.3	4.2	0.6
COCc1cc(C)c(C#N)c(=S)[nH]1	-2.7	31.8*	x	0.2	34.8*	-0.8
NC(=O)c1c(NC(NC(=O)c2ccco2)C(=O)c2ccc(Cl)cc2)sc2c1CCCC2 (centres undefined)	-1.3	38.2*	-5.8	-3.9	-22.0	0.7
CC(=O)N1CCCN(C(=O)CCn2nnc3ccccc32)CC1	x	x	4.9	x	x	x
CSc1nc2oc3c(c2c2nncn12)CC(C)(C)SC3	-2.0	31.8*	10.7	2.7	-6.1	-10.3
CCC(CC)NC(=O)O[C@H]1CC[C@@]23CCCN2C(=O)CCC[C@H]3C1	x	x	5.2	x	x	x
CCNC(=S)N1CCN(S(=O)(=O)c2cccc(C(F)(F)F)c2)CC1	-1.2	-4.4	8.0	-1.8	x	x
O=C(Nn1cnnc1)c1cc(-c2ccccn2)nc2ccccc12	-2.8	50.5*	3.1	-1.4	47.5*	-3.9
Cc1cc(/C=C2\SC(=O)N(C)C2=O)c(C)n1-c1ccc(S(N)(=O)=O)cc1	-2.0	5.7	-1.9	-0.8	x	x
Cc1ccc(N/C=C(\C2OC(=O)c3ccccc32)[N+](=O)[O-])c(C)c1 (centres undefined)	-2.1	50.5*	-0.8	-1.6	-36.4	4.7
C/C(=N\Nc1ncc(Cl)cc1Cl)c1ccccn1	-3.5	38.2*	x	-2.0	-11.3	-8.7
COc1cccc(-c2cc(C(=O)Nn3cnnc3)c3ccccc3n2)c1	-0.5	63.5*	2.4	-2.3	62.3*	-1.1
COCC(C)NC(=O)NC1(C(F)(F)F)Oc2ccc(Cl)cc2O1 (centres undefined)	-4.1	79.5*	-5.0	-2.7	66.1*	2.7
Cc1ccc2[nH]c(C(=O)NCCN3CCCC3)cc2c1	-3.3	7.0	-2.0	-0.2	x	x
CN(CC(=O)Nc1ccncc1)S(=O)(=O)c1ccccc1	2.1	-5.7	-4.0	-1.5	x	x
Cc1ccc(C(=O)Nc2nnc(CC(=O)N/N=C/c3ccc(O)c(O)c3)s2)cc1	0.6	55.6*	-15.7	-0.1	50.5*	4.5
CCOc1ccccc1N/C(=C(/C(Cl)=C(Cl)Cl)[N+](=O)[O-])n1cncn1	-3.8	82.8*	-31.6	-4.5	73.5*	4.7
Cc1ccc2sc(NNC(=O)C3=COCCO3)nc2c1C	-5.5	32.5*	0.8	-5.2	20.6	-0.6
N#Cc1c(-c2ccc(Cl)cc2)cc(-c2cccs2)nc1SCC(=O)O	-5.7	36.4*	-27.8	0.2	-2.2	-1.7
O=C(O)C(O)Cc1c[nH]c2ccccc12 (centres undefined)	-4.3	-3.2	-0.5	-1.7	x	x
Cc1ccc(C)c(CC(=O)N2CCCCC2c2cc(C(=O)Nc3ccc(F)c(Cl)c3)no2)c1 (centres undefined)	x	x	3.2	x	x	x
CC(C)c1ccc(Nc2nnc(SCC(=O)Nc3ncc(S(=O)(=O)c4ccc([N+](=O)[O-])cc4)s3)s2)cc1	1.0	-6.4	-7.6	-1.0	x	x
